Assay results from ChEMBL document CHEMBL1817554, “Design of HIV-1 protease inhibitors with C3-substituted hexahydrocyclopentafuranyl urethanes as P2-ligands: synthesis, biological evaluation, and protein-ligand X-ray crystal structure” (J Med Chem, 2011).

What was measured:
[1] = tested on: Human immunodeficiency virus 1; assay: Ratio of IC50 for Human immunodeficiency virus 1 MDR/B to IC50 for wild-type Human immunodeficiency virus 1 ERS104pre; type: functional
[2] = tested on: Human immunodeficiency virus 1; assay: Antiviral activity against multidrug-resistant Human immunodeficiency virus 1 subtype B harboring protease L10I, L33I, M36I, M46I, F53L, K55R, I62 V, L63P, A71 V, G73S, V82A, L90M, I93L mutation infected in PHA-stimulated human PBMC assessed as inhibition of p24 Gag protein production; type: functional, organism-based
In short: (§1)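 PHA-stimulated PBMCs served as target cells, and inhibition of p24 Gag protein production was the end point. Fold change was taken against the wild-type HIV-1ERS104pre IC50. Each assay was run in duplicate or triplicate. Values are means (±1 standard deviation) from three independent experiments.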

[3] = tested on: Human immunodeficiency virus 1; assay: Ratio of IC50 for Human immunodeficiency virus 1 MDR/TM to IC50 for wild-type Human immunodeficiency virus 1 ERS104pre; type: functional
[4] = tested on: Human immunodeficiency virus 1; assay: Antiviral activity against multidrug-resistant Human immunodeficiency virus 1 MDR/TM harboring protease L10I, K14R, R41K, M46L, I54V, L63P, A71V, V82A, L90M, I93L mutation infected in PHA-stimulated human PBMC assessed as inhibition of p24 Gag protein production; type: functional, organism-based; in short: as §1
[5] = tested on: Human immunodeficiency virus 1; assay: Ratio of IC50 for Human immunodeficiency virus 1 MDR/G to IC50 for wild-type Human immunodeficiency virus 1 ERS104pre; type: functional
In short: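 Antiviral IC50s measured against each multidrug-resistant clinical isolate and wild-type HIV-1ERS104pre in PHA-stimulated PBMCs as target cells, with inhibition of p24 Gag production as the end point. The fold change is the isolate IC50 divided by the wild-type IC50. Assays were run in duplicate or triplicate; values are means (±1 SD) of three independent experiments.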

[6] = tested on: Human immunodeficiency virus 1; assay: Ratio of IC50 for Human immunodeficiency virus 1 MDR/C to IC50 for wild-type Human immunodeficiency virus 1 ERS104pre; type: functional
[7] = tested on: Human immunodeficiency virus 1; assay: Antiviral activity against multidrug-resistant Human immunodeficiency virus 1 MDR/C harboring protease L10I, I15 V, K20R, L24I, M36I, M46L, I54V, I62 V, L63P, K70Q, V82A, L89 M mutation infected in PHA-stimulated human PBMC assessed as inhibition of p24 Gag protein production; type: functional, organism-based; in short: as §1
[8] = tested on: Human immunodeficiency virus 1; assay: Antiviral activity against multidrug-resistant Human immunodeficiency virus 1 MDR/G harboring protease L10I, V11I, T12E, I15 V, L19I, R41K, M46L, L63P, A71T, V82A, L90 M mutation infected in PHA-stimulated human PBMC assessed as inhibition of p24 Gag protein production; type: functional, organism-based; in short: as §1
[9] = tested on: Human immunodeficiency virus 1; assay: Antiviral activity against Human immunodeficiency virus 1 LAI infected in human MT2 cells by MTT assay
[10] = tested on: Human immunodeficiency virus 1; assay: Antiviral activity against wild type Human immunodeficiency virus 1 ERS104pre infected in PHA-stimulated human PBMC assessed as inhibition of p24 Gag protein production; type: functional, organism-based; in short: as §1
Protease = Protease (Human immunodeficiency virus 1, UniProt Q9YQ12); assay: Inhibition of Human immunodeficiency virus 1 protease assessed as release of fluorescent N-terminal tripeptide using fluorogenic substrate by continuous fluorometric assay
Protease, sequence (Q9YQ12 whole entry): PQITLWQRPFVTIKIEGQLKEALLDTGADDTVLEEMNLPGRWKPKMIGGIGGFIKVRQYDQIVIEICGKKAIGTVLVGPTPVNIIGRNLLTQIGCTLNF

SMILES | IC50 [9] | Ki (Protease) | further results
CC(C)CN(C[C@@H](O)[C@H](Cc1ccccc1)NC(=O)O[C@H]1CCOC1)S(=O)(=O)c1ccc(N)cc1 |  |  | Ratio IC50 [1]: 31; IC50 [2]: 930 nM; Ratio IC50 [3]: 6; IC50 [4]: 190 nM; Ratio IC50 [5]: 12; Ratio IC50 [6]: 9; IC50 [7]: 260 nM; IC50 [8]: 380 nM
COc1ccc(S(=O)(=O)N(CC(C)C)C[C@@H](O)[C@H](Cc2ccccc2)NC(=O)O[C@@H]2C[C@@H]3[C@@H](O)CO[C@@H]3C2)cc1 | 2.9 nM |  | IC50 [2]: 29 nM; IC50 [10]: 2.9 nM; IC50 [4]: 3.1 nM; IC50 [7]: 22 nM; IC50 [8]: 4.5 nM
COc1ccc(S(=O)(=O)N(CC(C)C)C[C@@H](O)[C@H](Cc2ccccc2)NC(=O)O[C@@H]2C[C@@H]3C(=O)CO[C@@H]3C2)cc1 | 14 nM | 0.95 nM | 
COc1ccc(S(=O)(=O)N(CC(C)C)C[C@@H](O)[C@H](Cc2ccccc2)NC(=O)O[C@@H]2C[C@@H]3[C@H](O)CO[C@@H]3C2)cc1 | 7 nM | 0.077 nM | IC50 [2]: > 1000 nM; IC50 [10]: 20 nM; IC50 [4]: 41 nM; IC50 [7]: > 1000 nM; IC50 [8]: 270 nM
CC(C)CN(C[C@@H](O)[C@H](Cc1ccccc1)NC(=O)O[C@@H]1C[C@@H]2[C@H](O)CO[C@@H]2C1)S(=O)(=O)c1ccc(N)cc1 | 25 nM | 0.079 nM | 
CC(C)CN(C[C@@H](O)[C@H](Cc1ccccc1)NC(=O)O[C@@H]1C[C@@H]2[C@H](O)CO[C@@H]2C1)S(=O)(=O)c1ccc(CO)cc1 | 19 nM | 0.06 nM | 
COc1ccc(S(=O)(=O)N(CC(C)C)C[C@@H](O)[C@H](Cc2ccccc2)NC(=O)O[C@@H]2C[C@@H]3[C@H](OC)CO[C@@H]3C2)cc1 | 37 nM | 0.39 nM | 
CC(C)CN(C[C@@H](O)[C@H](Cc1ccccc1)NC(=O)O[C@@H]1C[C@@H]2[C@@H](O)CO[C@@H]2C1)S(=O)(=O)c1ccc(N)cc1 | 36 nM | 0.006 nM | 
COc1ccc(S(=O)(=O)N(CC(C)C)C[C@@H](O)[C@H](Cc2ccccc2)NC(=O)O[C@@H]2C[C@@H]3[C@@H](OC)CO[C@@H]3C2)cc1 | 3.4 nM | 0.006 nM | 
COc1ccc(S(=O)(=O)N(CC(C)C)C[C@@H](O)[C@H](Cc2ccccc2)NC(=O)O[C@@H]2C[C@@H]3[C@H](C)CO[C@@H]3C2)cc1 | 25 nM | 0.16 nM | 
COc1ccc(S(=O)(=O)N(CC(C)C)C[C@@H](O)[C@H](Cc2ccccc2)NC(=O)O[C@@H]2C[C@@H]3[C@@H](C)CO[C@@H]3C2)cc1 |  | 0.017 nM | 
COc1ccc(S(=O)(=O)N(CC(C)C)C[C@@H](O)[C@H](Cc2ccccc2)NC(=O)O[C@@H]2C[C@@H]3[C@H](N(C)C)CO[C@@H]3C2)cc1 |  | 12.5 nM | 
